Source: publication PMC7446891 (Bioorganic & medicinal chemistry, 2020)

target: EphA2 (Homo sapiens, UniProt P29317); assay: EphA2 activation; format: cell-based; details: 2 μM in 0.1% DMSO, 1hr, U251 EphA2 cells, vs DMSO control
Outline: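 EphA2-overexpressing U251 cells were seeded at 100,000/well, grown 24 h, then given 2 μM test compound in 0.1% DMSO (1 hr per legend; methods text gives 30 min), with 0.1% DMSO vehicle. Cells were lysed 20 min in modified RIPA (pH 7.4, vanadate, NaF, protease inhibitors), immunoprecipitated, then blotted for pEphA/B (1:500) and EphA2 (1:1000), HRP anti-rabbit, chemiluminescence. Bands were quantified by densitometry, 3 experiments, unpaired t-test vs DMSO.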

EphA2, sequence (P29317 24-976): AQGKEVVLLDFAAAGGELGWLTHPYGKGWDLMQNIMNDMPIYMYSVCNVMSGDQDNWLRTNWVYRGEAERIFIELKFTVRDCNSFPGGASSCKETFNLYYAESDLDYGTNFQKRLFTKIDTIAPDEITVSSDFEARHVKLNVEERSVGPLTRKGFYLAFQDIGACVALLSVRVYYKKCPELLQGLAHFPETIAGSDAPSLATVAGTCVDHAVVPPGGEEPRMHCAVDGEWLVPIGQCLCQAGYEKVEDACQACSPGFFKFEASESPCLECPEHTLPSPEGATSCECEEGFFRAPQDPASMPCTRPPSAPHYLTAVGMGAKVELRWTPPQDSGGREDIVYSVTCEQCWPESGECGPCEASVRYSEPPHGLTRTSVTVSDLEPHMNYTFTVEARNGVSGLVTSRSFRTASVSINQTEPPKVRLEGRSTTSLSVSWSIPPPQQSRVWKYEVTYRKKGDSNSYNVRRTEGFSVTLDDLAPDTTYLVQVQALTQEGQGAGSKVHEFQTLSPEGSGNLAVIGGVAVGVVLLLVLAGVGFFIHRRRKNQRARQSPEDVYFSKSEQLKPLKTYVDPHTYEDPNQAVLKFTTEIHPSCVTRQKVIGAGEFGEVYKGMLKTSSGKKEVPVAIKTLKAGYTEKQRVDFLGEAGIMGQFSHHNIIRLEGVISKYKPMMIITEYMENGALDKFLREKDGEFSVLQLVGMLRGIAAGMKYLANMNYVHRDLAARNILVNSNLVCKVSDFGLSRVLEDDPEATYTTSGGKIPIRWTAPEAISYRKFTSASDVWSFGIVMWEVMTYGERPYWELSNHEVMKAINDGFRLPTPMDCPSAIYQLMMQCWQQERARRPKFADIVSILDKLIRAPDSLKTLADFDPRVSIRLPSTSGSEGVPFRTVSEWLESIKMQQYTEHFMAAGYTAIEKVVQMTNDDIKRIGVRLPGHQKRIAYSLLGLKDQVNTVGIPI

Row | SMILES | EphA2 phosphorylation (pEphA/B vs total EphA2)
1 | COc1cc2nc(N3CCN(C(=O)OCCOC(=O)N4CCN(c5nc(N)c6cc(OC)c(OC)cc6n5)CC4)CC3)nc(N)c2cc1OC [Compound 3d, ethane-1,2-diyl bis(4-(4-amino-6,7-dimethoxyquinazolin-2-yl)piperazine-1-carboxylate)] | did not show clear EphA2 activation
2 | COc1cc2nc(N3CCN(C(=O)c4cccc(NC(=O)OCCOCCOCCOC(=O)Nc5cccc(C(=O)N6CCN(c7nc(N)c8cc(OC)c(OC)cc8n7)CC6)c5)c4)CC3)nc(N)c2cc1OC [Compound 7bg, (ethane-1,2-diylbis(oxy))bis(ethane-2,1-diyl)bis((3-(4-(4-amino-6,7-dimethoxyquinazolin-2-yl)piperazine-1-carbonyl)phenyl)carbamate)] | statistical significance compared to control
3 | COc1cc2nc(N3CCN(C(=O)Oc4ccc(C(C)(C)c5ccc(OC(=O)N6CCN(c7nc(N)c8cc(OC)c(OC)cc8n7)CC6)cc5)cc4)CC3)nc(N)c2cc1OC [Compound 3e, propane-2,2-diylbis(4,1-phenylene)bis(4-(4-amino-6,7-dimethoxyquinazolin-2-yl)piperazine-1-carb oxylate)] | better activity to induce EphA2 phosphorylation
